According to ChEMBL document CHEMBL5705905, “Pharmacological targeting of kinases MST1 and MST2 augments tissue repair and regeneration” (Sci Transl Med, 2016):

Assays:
[1] = test system: Tyrosine-protein kinase ABL1 (Homo sapiens), P00519 [E255K]; experiment: Inhibition of phosphorylated ABL1 E255K mutant (unknown origin) assessed as remaining activity at 1 uM by Kinome scan method relative to control
[2] = molecular target: Cyclin-dependent kinase 5 (Homo sapiens) (UniProt Q00535); experiment: Inhibition of CDK5 (unknown origin) assessed as remaining activity at 1 uM by Kinome scan method relative to control
How it was run: (§1)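 Active-site-dependent competition-binding profiling (KINOMEscan) at 1 μM against a 468-kinase panel; compound supplied from a 10 mM DMSO stock. Read-out is ctrl% = (test signal − positive control signal)/(negative control signal − positive control signal) × 100. DMSO is the negative control (100%) and a control compound the positive control (0%). Lower ctrl% means tighter binding.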

[3] = molecular target: Serine/threonine-protein kinase PLK2 (Homo sapiens) (UniProt Q9NYY3); experiment: Inhibition of PLK2 (unknown origin) assessed as remaining activity at 1 uM by Kinome scan method relative to control
[4] = test system: Phosphatidylinositol 4,5-bisphosphate 3-kinase catalytic subunit alpha isoform (Homo sapiens), P42336 [H1047Y]; experiment: Inhibition of PIK3CA H1047Y mutant (unknown origin) assessed as remaining activity at 1 uM by Kinome scan method relative to control
[5] = molecular target: Phosphatidylinositol 4,5-bisphosphate 3-kinase catalytic subunit gamma isoform (Homo sapiens, UniProt P48736); experiment: Inhibition of PIK3CG (unknown origin) in presence of ATP by enzymatic assay
[6] = molecular target: Protein kinase C epsilon type (Homo sapiens) (UniProt Q02156); experiment: Inhibition of PRKCE (unknown origin) assessed as remaining activity at 1 uM by Kinome scan method relative to control
[7] = molecular target: Serine/threonine-protein kinase 3 (Homo sapiens, UniProt Q13188, D109A)
[8] = test system: Receptor-type tyrosine-protein kinase FLT3 (Homo sapiens), P36888 [UNDEFINED MUTATION]; experiment: Inhibition of FLT3 […]/D835V mutant (unknown origin) assessed as remaining activity at 1 uM by Kinome scan method relative to control
[9] = molecular target: T1, Tyrosine-protein kinase JAK1 (Homo sapiens, UniProt P23458); experiment: Binding affinity to JAK1 JH2domain-pseudokinase (unknown origin) assessed as dissociation constant
[10] = molecular target: Serine/threonine-protein kinase ULK2 (Homo sapiens, UniProt Q8IYT8); experiment: Binding affinity to ULK2 (unknown origin) assessed as dissociation constant
[11] = molecular target: Casein kinase I isoform gamma-1 (Homo sapiens) (UniProt Q9HCP0); experiment: Inhibition of CSNK1G1 (unknown origin) assessed as remaining activity at 1 uM by Kinome scan method relative to control; how it was run: as §1
[12] = molecular target: Homeodomain-interacting protein kinase 3 (Homo sapiens) (UniProt Q9H422); experiment: Inhibition of HIPK3 (unknown origin) assessed as remaining activity at 1 uM by Kinome scan method relative to control
[13] = test system: Receptor-type tyrosine-protein kinase FLT3 (Homo sapiens), P36888 [R834Q]; experiment: Inhibition of FLT3 R834Q mutant (unknown origin) assessed as remaining activity at 1 uM by Kinome scan method relative to control
[14] = molecular target: T1, Tyrosine-protein kinase JAK1; experiment: Inhibition of JAK1 JH1 domain (unknown origin) assessed as remaining activity at 1 uM by Kinome scan method relative to control
[15] = test system: Tyrosine-protein kinase ABL1 (Homo sapiens), P00519 [Y253F]; experiment: Inhibition of phosphorylated ABL1 Y253F mutant (unknown origin) assessed as remaining activity at 1 uM by Kinome scan method relative to control
[16] = molecular target: Dual specificity tyrosine-phosphorylation-regulated kinase 2 (Homo sapiens) (UniProt Q92630); experiment: Inhibition of DYRK2 (unknown origin) assessed as remaining activity at 1 uM by Kinome scan method relative to control
[17] = Inhibition of recombinant His-tagged full-length MST1 Y101F mutant (unknown origin) expressing in Escherichia coli assessed as MOB1 phosphorylation level incubated for 15 min by immunoblot analysis; set-up: species or system Homo sapiens
[18] = molecular target: Serine/threonine-protein kinase tousled-like 1 (Homo sapiens) (UniProt Q9UKI8); experiment: Inhibition of TLK1 (unknown origin) assessed as remaining activity at 1 uM by Kinome scan method relative to control
Aurora kinase B = Aurora kinase B (Homo sapiens, UniProt Q96GD4); experiment: Inhibition of AURKB (unknown origin) assessed as remaining activity at 1 uM by Kinome scan method relative to control
How it was run: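 Active-site-dependent competition-binding (KINOMEscan) panel of 468 kinases, test compound at 1 μM (from a 10 mM DMSO stock). Read-out is ctrl% = (test signal − positive control signal)/(negative control signal − positive control signal) × 100. DMSO is the negative control (100%) and a control compound is the positive control (0%). Lower ctrl% means tighter binding.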

[19] = molecular target: Casein kinase I isoform alpha (Homo sapiens) (UniProt P48729); experiment: Inhibition of CSNK1A1 (unknown origin) assessed as remaining activity at 1 uM by Kinome scan method relative to control; how it was run: as §1
[20] = Acute toxicity in wild-type mouse assessed as cell proliferation in kidney at 3 mg/kg,ip administrated daily for 7 days by Ki67 staining; format: organism-based; details: in vivo, 168 h, time 7 day
How it was run: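 Wild-type mice received vehicle or 3 mg/kg i.p. daily for 7 days. Ki67 staining of sections from various tissues with quantification of positive cells, n = 6; means ± SD, Student's t test. Daily weights, physical activity and serum chemistry were also monitored.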

[21] = molecular target: Misshapen-like kinase 1 (Homo sapiens) (UniProt Q8N4C8); experiment: Inhibition of MINK (unknown origin) assessed as remaining activity at 1 uM by Kinome scan method relative to control
[22] = molecular target: Serine/threonine-protein kinase 24 (Homo sapiens, UniProt Q9Y6E0); experiment: Inhibition of MST3 (unknown origin) in presence of ATP by enzymatic assay
[23] = molecular target: Serine/threonine-protein kinase RIO1 (Homo sapiens) (UniProt Q9BRS2); experiment: Inhibition of RIOK1 (unknown origin) assessed as remaining activity at 1 uM by Kinome scan method relative to control
[24] = molecular target: Serine/threonine-protein kinase Nek4 (Homo sapiens) (UniProt P51957); experiment: Inhibition of NEK4 (unknown origin) assessed as remaining activity at 1 uM by Kinome scan method relative to control
[25] = Acute toxicity in mouse assessed as increase in liver/body weight ratio at 1 mg/kg,ip administrated once a daily for 3 weeks relative to control; format: organism-based; details: in vivo, 504 h
How it was run: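 Postnatal mice dosed from 10 days of age with vehicle or 1 mg/kg once per day for 21 days (3 weeks). Vehicle is 0.1% citric acid aqueous solution containing 20% Kolliphor HS 15. Liver sections stained with H&E and by IHC for CK19 and BrdU, with positive cells quantified (n = 3). Liver/body weight ratio recorded (n = 4). Values are means ± SD versus vehicle, Student's t test.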

T1 sequence (P23458 whole entry): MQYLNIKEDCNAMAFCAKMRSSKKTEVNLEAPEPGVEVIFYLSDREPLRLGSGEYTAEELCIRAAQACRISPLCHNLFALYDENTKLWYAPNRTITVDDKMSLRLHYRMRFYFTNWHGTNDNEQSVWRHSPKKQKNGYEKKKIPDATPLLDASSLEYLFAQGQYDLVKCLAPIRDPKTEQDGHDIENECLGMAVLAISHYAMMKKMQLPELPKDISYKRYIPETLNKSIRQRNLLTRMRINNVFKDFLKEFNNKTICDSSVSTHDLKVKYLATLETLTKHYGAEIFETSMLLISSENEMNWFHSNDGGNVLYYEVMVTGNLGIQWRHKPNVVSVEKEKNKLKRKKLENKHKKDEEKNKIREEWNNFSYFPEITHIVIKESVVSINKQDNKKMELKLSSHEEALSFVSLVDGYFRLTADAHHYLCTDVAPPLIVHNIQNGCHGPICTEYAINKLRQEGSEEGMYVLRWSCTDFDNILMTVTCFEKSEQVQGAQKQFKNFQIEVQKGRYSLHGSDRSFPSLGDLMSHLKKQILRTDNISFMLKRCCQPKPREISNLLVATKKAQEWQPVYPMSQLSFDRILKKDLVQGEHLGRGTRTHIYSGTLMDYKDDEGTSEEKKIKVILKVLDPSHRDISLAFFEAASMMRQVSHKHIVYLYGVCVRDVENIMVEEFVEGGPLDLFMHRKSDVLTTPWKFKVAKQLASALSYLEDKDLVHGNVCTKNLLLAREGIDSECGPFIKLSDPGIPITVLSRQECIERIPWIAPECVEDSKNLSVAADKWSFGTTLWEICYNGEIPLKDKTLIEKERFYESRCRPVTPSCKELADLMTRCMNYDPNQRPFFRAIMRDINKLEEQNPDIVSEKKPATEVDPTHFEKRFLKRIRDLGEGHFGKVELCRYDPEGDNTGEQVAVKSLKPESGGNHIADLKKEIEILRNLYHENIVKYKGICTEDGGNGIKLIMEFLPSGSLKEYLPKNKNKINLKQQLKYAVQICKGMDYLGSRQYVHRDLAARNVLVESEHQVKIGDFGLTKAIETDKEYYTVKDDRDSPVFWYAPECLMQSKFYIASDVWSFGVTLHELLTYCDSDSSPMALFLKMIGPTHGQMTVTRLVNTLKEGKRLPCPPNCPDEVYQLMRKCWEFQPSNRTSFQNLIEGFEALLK
Sequence of Serine/threonine-protein kinase RIO1 (Homo sapiens) (Q9BRS2 whole entry): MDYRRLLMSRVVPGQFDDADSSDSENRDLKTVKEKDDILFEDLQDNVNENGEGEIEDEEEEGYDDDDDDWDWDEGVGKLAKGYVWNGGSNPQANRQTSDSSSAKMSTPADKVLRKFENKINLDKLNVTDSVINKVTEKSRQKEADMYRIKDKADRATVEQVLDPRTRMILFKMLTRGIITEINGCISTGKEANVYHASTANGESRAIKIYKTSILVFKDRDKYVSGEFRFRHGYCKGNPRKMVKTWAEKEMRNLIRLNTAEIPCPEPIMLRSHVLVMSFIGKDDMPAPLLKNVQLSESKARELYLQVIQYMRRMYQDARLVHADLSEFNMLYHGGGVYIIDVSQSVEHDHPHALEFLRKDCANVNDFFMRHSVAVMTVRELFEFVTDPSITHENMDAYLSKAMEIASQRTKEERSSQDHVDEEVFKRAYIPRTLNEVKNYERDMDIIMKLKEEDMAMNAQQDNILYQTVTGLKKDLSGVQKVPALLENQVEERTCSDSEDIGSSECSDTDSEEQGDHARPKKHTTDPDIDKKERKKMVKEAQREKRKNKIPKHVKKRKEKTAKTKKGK
Sequence of Phosphatidylinositol 4,5-bisphosphate 3-kinase catalytic subunit gamma isoform (P48736 whole entry, canonical isoform): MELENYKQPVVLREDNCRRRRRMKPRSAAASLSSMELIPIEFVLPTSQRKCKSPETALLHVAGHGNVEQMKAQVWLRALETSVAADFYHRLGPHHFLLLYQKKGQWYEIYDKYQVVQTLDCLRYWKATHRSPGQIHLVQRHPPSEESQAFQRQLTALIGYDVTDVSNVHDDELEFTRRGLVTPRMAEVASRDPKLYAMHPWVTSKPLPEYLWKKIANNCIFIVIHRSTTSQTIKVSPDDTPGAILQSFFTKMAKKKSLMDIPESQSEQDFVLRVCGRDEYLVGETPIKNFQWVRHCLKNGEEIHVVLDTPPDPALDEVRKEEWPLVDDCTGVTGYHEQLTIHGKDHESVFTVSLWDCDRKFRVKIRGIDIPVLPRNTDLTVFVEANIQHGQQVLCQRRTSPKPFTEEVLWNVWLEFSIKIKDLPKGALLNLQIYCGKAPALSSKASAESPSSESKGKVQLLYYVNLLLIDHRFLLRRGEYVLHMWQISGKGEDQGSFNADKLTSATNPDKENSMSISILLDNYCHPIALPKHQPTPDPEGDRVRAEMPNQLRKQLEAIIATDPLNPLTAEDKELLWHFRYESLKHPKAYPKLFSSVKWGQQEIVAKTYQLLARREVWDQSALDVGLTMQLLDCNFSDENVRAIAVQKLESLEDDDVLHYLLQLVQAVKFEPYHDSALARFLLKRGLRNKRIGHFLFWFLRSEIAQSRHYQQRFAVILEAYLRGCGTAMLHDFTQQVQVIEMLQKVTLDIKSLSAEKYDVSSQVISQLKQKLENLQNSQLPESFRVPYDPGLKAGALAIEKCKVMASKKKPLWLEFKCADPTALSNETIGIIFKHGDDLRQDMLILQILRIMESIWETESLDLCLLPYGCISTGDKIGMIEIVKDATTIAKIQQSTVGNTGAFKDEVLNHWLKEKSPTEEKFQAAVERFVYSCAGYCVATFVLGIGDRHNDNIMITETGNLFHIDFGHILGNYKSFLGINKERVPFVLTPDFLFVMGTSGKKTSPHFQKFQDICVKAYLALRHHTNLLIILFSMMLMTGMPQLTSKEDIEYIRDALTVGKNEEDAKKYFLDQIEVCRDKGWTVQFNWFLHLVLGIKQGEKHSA
Sequence of Serine/threonine-protein kinase 24 (Q9Y6E0 whole entry): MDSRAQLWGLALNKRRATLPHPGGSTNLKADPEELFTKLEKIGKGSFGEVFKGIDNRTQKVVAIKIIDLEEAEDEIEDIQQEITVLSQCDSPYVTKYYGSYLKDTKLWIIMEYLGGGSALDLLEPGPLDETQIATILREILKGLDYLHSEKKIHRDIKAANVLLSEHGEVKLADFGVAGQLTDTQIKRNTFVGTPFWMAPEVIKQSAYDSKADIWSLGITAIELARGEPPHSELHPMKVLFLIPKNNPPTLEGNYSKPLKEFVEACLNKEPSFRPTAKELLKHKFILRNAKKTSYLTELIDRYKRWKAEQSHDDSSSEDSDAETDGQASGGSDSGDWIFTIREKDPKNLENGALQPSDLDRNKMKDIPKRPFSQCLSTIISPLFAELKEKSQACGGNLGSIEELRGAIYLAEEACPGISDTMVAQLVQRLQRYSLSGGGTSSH
Sequence of Phosphatidylinositol 4,5-bisphosphate 3-kinase catalytic subunit alpha isoform (Homo sapiens), P42336 [H1047Y] (P42336 whole entry H1047Y, canonical isoform): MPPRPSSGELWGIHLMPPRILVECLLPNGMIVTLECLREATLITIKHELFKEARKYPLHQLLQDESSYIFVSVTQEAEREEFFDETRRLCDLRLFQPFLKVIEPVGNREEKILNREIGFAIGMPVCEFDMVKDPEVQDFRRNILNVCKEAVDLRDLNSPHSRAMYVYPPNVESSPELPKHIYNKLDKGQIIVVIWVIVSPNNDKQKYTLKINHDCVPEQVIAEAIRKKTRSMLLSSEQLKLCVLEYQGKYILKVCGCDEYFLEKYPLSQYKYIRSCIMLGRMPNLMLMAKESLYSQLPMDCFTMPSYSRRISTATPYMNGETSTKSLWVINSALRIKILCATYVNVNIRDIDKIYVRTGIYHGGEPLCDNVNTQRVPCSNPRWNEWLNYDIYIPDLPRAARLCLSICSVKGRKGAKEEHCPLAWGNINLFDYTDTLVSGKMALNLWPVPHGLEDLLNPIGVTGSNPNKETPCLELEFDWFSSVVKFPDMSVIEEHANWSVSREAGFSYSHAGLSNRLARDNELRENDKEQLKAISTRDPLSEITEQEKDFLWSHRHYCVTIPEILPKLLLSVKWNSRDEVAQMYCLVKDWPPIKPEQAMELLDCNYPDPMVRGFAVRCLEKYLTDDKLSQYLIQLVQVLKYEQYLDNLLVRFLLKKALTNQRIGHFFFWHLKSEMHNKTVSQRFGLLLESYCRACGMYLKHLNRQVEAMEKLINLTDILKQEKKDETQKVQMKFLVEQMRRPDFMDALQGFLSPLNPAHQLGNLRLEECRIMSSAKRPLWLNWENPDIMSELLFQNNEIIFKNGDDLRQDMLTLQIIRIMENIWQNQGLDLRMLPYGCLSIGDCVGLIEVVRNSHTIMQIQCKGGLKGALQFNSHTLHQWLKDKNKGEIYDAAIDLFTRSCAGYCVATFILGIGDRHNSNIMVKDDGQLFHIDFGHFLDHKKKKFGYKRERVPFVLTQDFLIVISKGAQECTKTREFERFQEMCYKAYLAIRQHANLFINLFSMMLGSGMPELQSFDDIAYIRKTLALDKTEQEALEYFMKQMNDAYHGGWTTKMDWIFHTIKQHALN
Sequence of Casein kinase I isoform alpha (Homo sapiens) (P48729 2-337 limits assumed): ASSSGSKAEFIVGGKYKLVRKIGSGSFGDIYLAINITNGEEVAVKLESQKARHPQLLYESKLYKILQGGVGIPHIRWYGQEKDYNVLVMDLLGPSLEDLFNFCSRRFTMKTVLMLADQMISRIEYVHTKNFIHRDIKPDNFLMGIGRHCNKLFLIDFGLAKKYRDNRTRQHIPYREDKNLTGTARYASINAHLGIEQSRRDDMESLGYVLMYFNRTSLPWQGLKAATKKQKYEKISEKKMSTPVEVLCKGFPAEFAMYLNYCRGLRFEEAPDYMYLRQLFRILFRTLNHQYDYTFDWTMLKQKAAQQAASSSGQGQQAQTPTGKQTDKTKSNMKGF
Sequence of Aurora kinase B (Q96GD4 whole entry): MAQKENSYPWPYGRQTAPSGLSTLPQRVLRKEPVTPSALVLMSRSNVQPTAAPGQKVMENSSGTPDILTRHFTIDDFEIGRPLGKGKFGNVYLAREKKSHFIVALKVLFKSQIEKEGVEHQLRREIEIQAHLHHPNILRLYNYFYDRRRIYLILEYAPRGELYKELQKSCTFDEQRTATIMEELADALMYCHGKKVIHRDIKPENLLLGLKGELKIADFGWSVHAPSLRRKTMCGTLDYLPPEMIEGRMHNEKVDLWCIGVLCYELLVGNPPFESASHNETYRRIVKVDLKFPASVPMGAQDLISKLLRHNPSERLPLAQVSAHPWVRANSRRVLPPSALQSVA

CN1C(=O)c2sccc2N(C)c2nc(Nc3ccc(S(N)(=O)=O)cc3)ncc21
Activity [1]: 11%
Activity [2]: 94%
Activity [3]: 42%
Activity [4]: 57%
IC50 [5]: 0.0384 µM
Activity [6]: 98%
IC50 [7]: 1.04 µM
Activity [8]: 27%
Kd [9]: 0.022 µM
Kd [10]: 0.035 µM
Activity [11]: 79%
Activity [12]: 100%
Activity [13]: 91%
Activity [14]: 97%
Activity [15]: 15%
Activity [16]: 84%
IC50 [17]: 0.355 µM
Activity [18]: 100%
Activity (Aurora kinase B): 3.4%
Activity [19]: 88%
Activity [20]: Non-Toxic
Activity [21]: 58%
IC50 [22]: 0.0448 µM
Activity [23]: 86%
Activity [24]: 94%
Activity [25]: 15%
